Published values collected from several papers.
Each line is one published result; the experiments were not run side by side. ≈ marks a conversion by molar mass, not a printed value.

| Compound | target or system | test | system | conditions | endpoint | value |
| --- | --- | --- | --- | --- | --- | --- |
| C#Cc1cccc(O)c1C=NNC(=O)c1ccc(COC)cc1 | Aspergillus fumigatus | microbial growth |  | 48 h, pH 6.5 | MIC80 | > 16 µg/mL |
| O=[N+]([O-])NC(=S)NN=Cc1ccc(Br)cc1 | Leishmania major | parasite growth, MTT |  | 72 h, promastigote | IC50 | 433 µM |
| N#C[Se]CCCCOc1ccc2c(-c3ccccc3)cc(=O)oc2c1 | HeLa | cell growth or viability, SRB |  |  | GI50 | 23 µM |
| CC[C@H](C)[C@H](NC(=O)[C@@H]1CCCN1C(=O)[C@H](CCC(=O)O)NC(=O)[C@H](CC(C)C)NC(=O)[C@@H](N)C(C)C)C(=O)N[C@@H](CC(C)C)C(=O)N[C@@H](Cc1c[nH]cn1)C(=O)N[C@@H](CO)C(=O)N[C@H](C(=O)O)[C@@H](C)OP(=O)(O)O | HeLa | cell growth or viability, MTT |  | 72 h | IC50 | 0.82 µM |
| C#Cc1cccc(C=NNC(=O)c2ccc(Br)cc2)c1O | Aspergillus fumigatus | microbial growth |  | 48 h, pH 6.5 | MIC80 | 4 µg/mL (≈ 11.7 µM) |
| C[S+]([O-])CCCCN=C=S (stereo not drawn) | HDFa | cell growth or viability, MTT |  | 24 h | IC50 | 49.8 µM |
| O=c1[nH]c(=O)n([C@@H]2O[C@H](COCc3ccccc3)[C@@H](OCc3ccccc3)[C@H](OCc3ccccc3)[C@H]2I)cc1F | Japanese encephalitis virus | viral replication, inhibitor, ELISA | Vero |  | IC50 | 4.98 µM |
| N.N.[Cl][Pt][Cl] | SU-DHL-6 | cell growth or viability, ATP luminescence |  | 10 µM, 72 h | inhibition | 100% |
| O=[N+]([O-])NC(=S)NN=Cc1ccc(F)cc1 | Leishmania major | parasite growth | J774.A1 | 72 h, intracellular, amastigote | IC50 | 76.4 µM |
| CN[C@H](CC(C)C)C(=O)N[C@H]1C(=O)N[C@@H](CC(N)=O)C(=O)N[C@H]2C(=O)N[C@H]3C(=O)N[C@H](C(=O)N[C@H](C(=O)O)c4cc(O)cc(O)c4-c4cc3ccc4O)[C@H](O)c3ccc(c(Cl)c3)Oc3cc2cc(c3O[C@@H]2O[C@H](CO)[C@@H](O)[C@H](O)[C@H]2O[C@H]2C[C@](C)(N)[C@H](O)[C@H](C)O2)Oc2ccc(cc2Cl)[C@H]1O | Enterococcus faecalis | microbial growth | VRE | drug-resistant strain | MIC | 64 µg/mL (≈ 44.2 µM) |
| N#C[Se]Cc1cc(=O)oc2cc(O)ccc12 | HeLa | cell growth or viability, SRB |  |  | GI50 | 20 µM |
| C#Cc1ccc(O)c(C=NNC(=O)c2ccc(Br)cc2Br)c1 | Aspergillus fumigatus | microbial growth |  | 48 h, pH 6.5 | MIC80 | 2 µg/mL (≈ 4.74 µM) |
| Nc1ccn([C@@H]2O[C@H](COCc3ccccc3)[C@@H](OCc3ccccc3)[C@H](OCc3ccccc3)[C@H]2I)c(=O)n1 | Japanese encephalitis virus | viral replication, inhibitor, ELISA | Vero |  | IC50 | > 20 µM |
| Cc1ccc(C=NNC(=S)N[N+](=O)[O-])cc1 | Leishmania major | parasite growth, MTT |  | 72 h, promastigote | IC50 | 346 µM |
| C#Cc1ccc(O)c(C=NNC(=O)c2ccc(COC)cc2)c1 | Aspergillus fumigatus | microbial growth |  | 48 h, pH 6.5 | MIC80 | 1 µg/mL (≈ 3.24 µM) |
